Laboratory results published in ChEMBL document CHEMBL1140467, “Small molecule ago-allosteric modulators of the human glucagon-like peptide-1 (hGLP-1) receptor” (Bioorg Med Chem Lett, 2007).
The source made the active and inactive calls. The rule behind the calls is not given here.

Tests used:
[1] = target: T1, Glucagon-like peptide 1 receptor (Homo sapiens, UniProt P43220); experiment: Agonist activity at human GLP1 assessed as stimulation of cAMP; type: functional
How it was run: (§1)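 cAMP production was measured in a membrane-based assay at the human GLP-1 receptor. Potency is reported as EC50 and efficacy as Emax (%).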

[2] = target: T1, Glucagon-like peptide 1 receptor; experiment: Agonist activity at human GLP1 assessed as stimulation of cAMP relative to cAMP; type: functional; how it was run: as §1
[3] = target: T1, Glucagon-like peptide 1 receptor; experiment: Effect on augmentation of [125]GLP1 binding to human GLP1; settings: read-out: IC50 (the source's name)
How it was run: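 Test agents were incubated with human GLP-1 receptor and GLP-1, and the rise in GLP-1 binding was followed across agent concentrations. IC50 is the agent concentration giving 50% of its maximal augmentation of GLP-1 binding.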

[4] = organism: Mus musculus; experiment: Effect on release of insulin in mouse islets; type: functional
[5] = test system: Pancreas; experiment: Effect on release of insulin in perfused rat pancreas; type: functional, tissue-based

T1 sequence (P43220 whole entry): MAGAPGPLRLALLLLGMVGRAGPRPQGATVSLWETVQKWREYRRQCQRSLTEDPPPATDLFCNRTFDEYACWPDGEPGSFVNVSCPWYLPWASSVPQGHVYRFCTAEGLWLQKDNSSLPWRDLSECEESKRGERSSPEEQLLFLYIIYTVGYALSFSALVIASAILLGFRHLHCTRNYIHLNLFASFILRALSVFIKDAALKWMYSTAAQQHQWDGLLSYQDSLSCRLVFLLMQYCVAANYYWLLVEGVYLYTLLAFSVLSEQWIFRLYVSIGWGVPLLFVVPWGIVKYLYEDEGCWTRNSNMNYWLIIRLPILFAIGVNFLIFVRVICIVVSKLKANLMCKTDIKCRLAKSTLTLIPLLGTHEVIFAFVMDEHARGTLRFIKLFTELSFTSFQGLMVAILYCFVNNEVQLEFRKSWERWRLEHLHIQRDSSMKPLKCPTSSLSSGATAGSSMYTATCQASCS

Emax [2]	EC50 [1]	EC50 [3]	SMILES	other results
			O=S1(=O)CCCc2nc3cc(Cl)c(Cl)cc3nc21	Activity [1]: inactive
< 2%			Nc1nc2cc(Cl)c(Cl)cc2nc1C(F)(F)F	
46%			CC(C)Sc1nc2cc(Cl)c(Cl)cc2nc1S(C)(=O)=O	
40%	2600 nM	91 nM	CS(=O)(=O)c1nc2cc(Cl)c(Cl)cc2nc1C(F)(F)F	
24%	> 10000 nM	3100 nM	CCOC(=O)c1nc2cc(Cl)c(Cl)cc2nc1S(C)(=O)=O	
82%	214 nM	107 nM	CC(C)Nc1nc2cc(Cl)c(Cl)cc2nc1S(C)(=O)=O	
< 2%			CCCc1nc2cc(OC)c(OC)cc2nc1S(C)(=O)=O	
47%	2200 nM	530 nM	CN(C)c1nc2cc(Cl)c(Cl)cc2nc1S(C)(=O)=O	
85%	155 nM		CC(C)(C)Nc1nc2cc(Cl)c(Cl)cc2nc1S(C)(=O)=O	Activity [4]: Active; Activity [5]: Active
32%	14000 nM		CC(=O)NNc1nc2cc(Cl)c(Cl)cc2nc1S(C)(=O)=O	
38%	14000 nM		CS(=O)(=O)c1nc2cc(Cl)c(Cl)cc2nc1N1CCC(=O)N1	
< 2%			CCOC(=O)c1nc2cc(Cl)c(Cl)cc2nc1C(F)(F)F	
71%	3000 nM	551 nM	CC(C)c1nc2cc(Cl)c(Cl)cc2nc1S(=O)(=O)CCC1OCCO1	
43%	1400 nM		CS(=O)(=O)c1nc2cc(Cl)c(Cl)cc2nc1NC1CCS(=O)(=O)C1 (stereo unspecified)	
< 2%			N#Cc1nc2cc(Cl)c(Cl)cc2nc1C(F)(F)F	
29%	30000 nM	1100 nM	CC(C)c1nc2cc(Cl)c(Cl)cc2nc1[S+](C)[O-] (stereo unspecified)	
			CC(C)n1c(S(C)(=O)=O)nc2cc(Cl)c(Cl)cc21	Activity [1]: inactive
22%	7100 nM		CC(=O)NCCNc1nc2cc(Cl)c(Cl)cc2nc1S(C)(=O)=O	
< 2%		> 10000 nM	CCN(CC)C(=O)c1nc2cc(Cl)c(Cl)cc2nc1C(C)C	
< 2%			CC(C)c1nc2cc(Cl)c(Cl)cc2nc1O	
35%	5000 nM	253 nM	CC(C)c1nc2cc(Cl)c(Cl)cc2nc1S(C)(=O)=O	

Emax [2]	EC50 [1]	EC50 [3]	SMILES	other results
			COC(=O)c1cc2cc(Cl)c(Cl)cc2nc1S(C)(=O)=O	Activity [1]: inactive
94%	175 nM		CCC(C)Nc1nc2cc(Cl)c(Cl)cc2nc1S(C)(=O)=O (stereo unspecified)	
69%	433 nM		CS(=O)(=O)c1nc2cc(Cl)c(Cl)cc2nc1NC1CCCc2ccccc21 (stereo unspecified)	
19%	5100 nM		Cc1nnc([S+]([O-])c2nc3cc(Cl)c(Cl)cc3nc2C(C)C)s1 (stereo unspecified)	
47%	1000 nM		Cc1nnc(S(=O)(=O)c2nc3cc(Cl)c(Cl)cc3nc2C(C)C)s1	
24%	6300 nM		CS(=O)(=O)c1nc2cc(Cl)c(Cl)cc2nc1N	
42%	2200 nM		CC(C)(C)Nc1nc2c(Cl)cc(C(F)(F)F)cc2nc1S(C)(=O)=O	
72%	2200 nM		CS(=O)(=O)c1nc2cc(Cl)c(Cl)cc2nc1N1CCCC1	
< 2%			CCCc1nc2cc(C)c(C)cc2nc1S(C)(=O)=O	
< 2%			CCOP(=O)(OCC)c1nc2cc(Cl)c(Cl)cc2nc1C(F)(F)F	
64%	3300 nM		CC(C)c1nc2cc(Cl)c(Cl)cc2nc1S(=O)(=O)Cc1ccc(S(=O)(=O)CC2CC2)cc1	
65%	4900 nM		COC(=O)CCNS(=O)(=O)c1ccc(CS(=O)(=O)c2nc3cc(Cl)c(Cl)cc3nc2C(C)C)cc1	
31%	5000 nM		CC(C)Nc1nc2cc(Cl)c([N+](=O)[O-])c(C(F)(F)F)c2nc1S(C)(=O)=O	
46%	725 nM	109 nM	CCNc1nc2cc(Cl)c(Cl)cc2nc1S(C)(=O)=O	
68%	1200 nM	404 nM	CCCc1nc2cc(Cl)c(Cl)cc2nc1S(C)(=O)=O	
38%	1500 nM		CC(C)Nc1nc2c([N+](=O)[O-])c(Cl)c(Cl)cc2nc1S(C)(=O)=O	
75%	1800 nM	460 nM	CC(C)N(C)c1nc2cc(Cl)c(Cl)cc2nc1S(C)(=O)=O	
< 2%		> 10000 nM	CC(C)C(=O)c1nc2cc(Cl)c(Cl)cc2nc1C(C)C	
52%	2600 nM		CON(C)c1nc2cc(Cl)c(Cl)cc2nc1S(C)(=O)=O	
63%	1200 nM	459 nM	CC(C)c1nc2cc(Cl)c(Cl)cc2nc1S(=O)(=O)Cc1ccc(S(C)(=O)=O)cc1	
44%	4300 nM		CCC(C)Nc1nc2cc(Cl)c([N+](=O)[O-])cc2nc1S(C)(=O)=O (stereo unspecified)	
